Results on eight compounds are retold here after ChEMBL document CHEMBL3351518, “Synthesis and antibacterial activity of catecholate-ciprofloxacin conjugates” (Bioorg Med Chem, 2014).

Converted amounts (≈) assume the structure as drawn. Some results are limits rather than exact numbers.

Data set [1] concerns Pseudomonas aeruginosa. Briefly: Antimicrobial activity against ciprofloxacin-sensitive Pseudomonas aeruginosa DSM 1117 grown under Mueller-Hinton medium by broth microdilution method. The class given is functional. The procedure, abridged:
(§1)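 Overnight cultures at 35 °C in Tryptic Soy Broth were streaked on Tryptic Soy Agar, and inocula were prepared per CLSI. Broth microdilution used two-fold serial dilutions of 0.0625–128 µg/mL from DMSO stocks made with gentle heating (40 °C) and 10 min sonication. Ciprofloxacin served as control in each series. MIC was the highest dilution with clear wells. Media: cation-adjusted Mueller–Hinton, pH 7.3; succinate minimum medium, pH 7.0, without or with 1 µM FeCl3 added.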

The test system of data set [2] is Pseudomonas aeruginosa. Kind of data set: Antimicrobial activity against ciprofloxacin-sensitive Pseudomonas aeruginosa DSM 1117 grown under succinate minimum medium by broth microdilution method. The class given is functional. Summed up: as §1
A general note: Broth dilution looks for growth in wells or tubes with falling amounts of substance.

For data set [3], the system named is Pseudomonas aeruginosa. Briefly: Antimicrobial activity against ciprofloxacin-sensitive Pseudomonas aeruginosa DSM 1117 grown under succinate minimum medium in presence of 1 uM FeCl3 by broth microdilution method. The class given is functional. Summed up: as §1
Data set [4] deals with Pseudomonas aeruginosa. Briefly: Antimicrobial activity against ciprofloxacin-resistant Pseudomonas aeruginosa AM 85 grown under Mueller-Hinton medium by broth microdilution method. The class given is functional. The procedure, abridged: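 AM 85 is a clinical isolate with efflux-mediated ciprofloxacin resistance. Grown overnight at 35 °C in Tryptic Soy Broth, then streaked on Tryptic Soy Agar. CLSI broth microdilution in cation-adjusted Mueller–Hinton broth, pH 7.3. DMSO stock (40 °C warming, 10 min sonication) diluted two-fold, 0.0625–128. MIC is the highest dilution with clear wells.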

Data set [5] concerns Pseudomonas aeruginosa. Kind of data set: Antimicrobial activity against ciprofloxacin-resistant Pseudomonas aeruginosa AM 85 grown under succinate minimum medium by broth microdilution method. The format is functional. Summed up: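 AM 85 is a clinical isolate with efflux-mediated ciprofloxacin resistance. Overnight growth at 35 °C in Tryptic Soy Broth, then Tryptic Soy Agar plates. CLSI broth microdilution in iron-deprived succinate minimum medium, pH 7.0, with no iron added. Two-fold dilutions (0.0625–128) from a DMSO stock made with 40 °C warming and 10 min sonication. MIC read as the highest dilution with clear wells.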

For data set [6], the system named is Pseudomonas aeruginosa. Briefly: Antimicrobial activity against ciprofloxacin-resistant Pseudomonas aeruginosa AM 85 grown under succinate minimum medium in presence of 1 uM FeCl3 by broth microdilution method. The class given is functional. The procedure, abridged: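 Clinical efflux-mediated ciprofloxacin-resistant isolate AM 85, grown overnight at 35 °C in Tryptic Soy Broth and isolated on Tryptic Soy Agar. CLSI broth microdilution in succinate minimum medium, pH 7.0, supplemented with FeCl3 for iron-enriched conditions. Compounds were dissolved in DMSO (40 °C, 10 min sonication) and serially diluted two-fold, 0.0625–128. MIC is the highest dilution with clear wells.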

Data set [7] in a line: Toxicity in human RBC assessed as induction of hemolysis up to 384 ug/ml after 1 hr relative to saponin. The format is cell-based, Erythrocyte. The note with it: red blood cells (RBC), read-out: Activity. Summed up: (§2)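 Human red blood cells were washed three times in TRIS buffer (10 mmol/l TRIS, 150 mmol/l NaCl, pH 7.4) and suspended at 0.5% (v/v). 15 µL of test or control solution was added to 235 µL suspension, in triplicate, with 1% saponin as 100% hemolysis and DMSO/TRIS as negative controls. Incubation was 1 h at 37 °C. After centrifugation, supernatant OD was read at 405 nm.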

The nature of data set [8]: Induction of iron complexation in mixed H2O/DMSO solvent mixture (0.2 mole fraction of DMSO) at 1:3 mixture of […] at 25 degC at 3.0 <pH <4.1 by UV-visible spectrophotometry. The format is physicochemical. Summed up:
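UV–visible spectra of 1:3 iron(III):ligand solutions were recorded across pH in H2O/DMSO at 0.2 DMSO mole fraction, 25 °C. pH was adjusted by automatic titrator addition of 0.1 M KOH prepared in the same solvent. The glass electrode was calibrated by titrating 0.1 M HCl with KOH in H2O/DMSO.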

Data set [9] can be described thus: Toxicity in human RBC assessed as induction of hemolysis after 1 hr relative to saponin. The format is cell-based, Erythrocyte. The note with it: red blood cells (RBC), read-out: Activity. The procedure, abridged:
as §2

Data set [10] in a line: Toxicity in human RBC assessed as induction of hemolysis at 384 ug/ml after 1 hr relative to saponin. The format is cell-based, Erythrocyte. The note with it: red blood cells (RBC), read-out: Activity. Summed up: as §2

A word on the MIC: it is the smallest concentration in the dilution series that meets the test's criterion for growth inhibition. `O=C(O)c1cn(C2CC2)c2cc(N3CCN(C(=O)c4cccc(O)c4O)CC3)c(F)cc2c1=O`: the MIC against Pseudomonas aeruginosa [1] is above 128 µg/mL; in the data set with Pseudomonas aeruginosa [2], 32 µg/mL (≈ 68.5 µM); with Pseudomonas aeruginosa [3], 16 µg/mL; in the data set on Pseudomonas aeruginosa [4], above 128 µg/mL; with Pseudomonas aeruginosa [5] it was 64 µg/mL (≈ 137 µM); in the data set on Pseudomonas aeruginosa [6], 32 µg/mL. Moreover, the hemolysis at 1 h in data set [7] was below 10%. The result in data set [8] was Active.

As for `O=C(CN1CCN(c2cc3c(cc2F)c(=O)c(C(=O)O)cn3C2CC2)CC1)OCC(CCCNC(=O)c1cccc(O)c1O)(CCCNC(=O)c1cccc(O)c1O)CCCNC(=O)c1cccc(O)c1O`, the minimal inhibitory concentration (MIC) in the data set on Pseudomonas aeruginosa [1] is 8 µg/mL (≈ 8.02 µM); in the data set with Pseudomonas aeruginosa [2] it was 8 µg/mL (≈ 8.02 µM); in the data set on Pseudomonas aeruginosa [3], 4 µg/mL; against Pseudomonas aeruginosa [4], above 128 µg/mL; in the data set with Pseudomonas aeruginosa [5], above 128 µg/mL; in the data set on Pseudomonas aeruginosa [6], above 128 µg/mL. Moreover, in data set [9], the hemolysis at 1 h is below 10%.

In the case of `COC(=O)CN1CCN(c2cc3c(cc2F)c(=O)c(C(=O)O)cn3C2CC2)CC1`, the minimum inhibitory concentration (MIC) against Pseudomonas aeruginosa [1] was 8 µg/mL (≈ 19.8 µM); with Pseudomonas aeruginosa [2], 16 µg/mL (≈ 39.7 µM); in the data set on Pseudomonas aeruginosa [3], 16 µg/mL; against Pseudomonas aeruginosa [4], above 128 µg/mL; in the data set with Pseudomonas aeruginosa [5] it was above 128 µg/mL; in the data set on Pseudomonas aeruginosa [6], above 128 µg/mL. In [7], the hemolysis at 1 h was below 10%.

In the case of `O=C(O)c1cn(C2CC2)c2cc(N3CCNCC3)c(F)cc2c1=O` [CIPROFLOXACIN], the minimum inhibitory concentration (MIC) stood at 16 µg/mL (≈ 48.3 µM) in the data set on Pseudomonas aeruginosa [4], 16 µg/mL (≈ 48.3 µM) against Pseudomonas aeruginosa [5] and 32 µg/mL with Pseudomonas aeruginosa [6]. Further, the hemolysis at 1 h in data set [9] is below 10%.

As to `O=C(O)CN1CCN(c2cc3c(cc2F)c(=O)c(C(=O)O)cn3C2CC2)CC1`, the MIC was determined as 0.25 µg/mL (≈ 0.642 µM) in the data set on Pseudomonas aeruginosa [1]; 0.125 µg/mL (≈ 0.321 µM) against Pseudomonas aeruginosa [2]; 0.125 µg/mL with Pseudomonas aeruginosa [3]; 16 µg/mL (≈ 41.1 µM) in the data set with Pseudomonas aeruginosa [4]; 16 µg/mL (≈ 41.1 µM) against Pseudomonas aeruginosa [5]; 16 µg/mL with Pseudomonas aeruginosa [6]. Also, in [10], the hemolysis at 1 h, 384 ug/ml is 40%.

Consider `O=C(NCCCC(CCCNC(=O)c1cccc(O)c1O)(CCCNC(=O)c1cccc(O)c1O)C(=O)N1CCN(c2cc3c(cc2F)c(=O)c(C(=O)O)cn3C2CC2)CC1)c1cccc(O)c1O`, for which the minimal inhibitory concentration (MIC) in the data set on Pseudomonas aeruginosa [1], against Pseudomonas aeruginosa [2], with Pseudomonas aeruginosa [3], against Pseudomonas aeruginosa [4], in the data set with Pseudomonas aeruginosa [5] and with Pseudomonas aeruginosa [6] was above 128 µg/mL throughout. For the same compound, the hemolysis at 1 h, 384 ug/ml in [10] came to 40%.

Consider `O=C(CCN1CCN(c2cc3c(cc2F)c(=O)c(C(=O)O)cn3C2CC2)CC1)OCC(CCCNC(=O)c1cccc(O)c1O)(CCCNC(=O)c1cccc(O)c1O)CCCNC(=O)c1cccc(O)c1O`, for which the MIC in the data set on Pseudomonas aeruginosa [1] is above 128 µg/mL; in the data set with Pseudomonas aeruginosa [2], above 128 µg/mL; with Pseudomonas aeruginosa [3], 64 µg/mL; in the data set with Pseudomonas aeruginosa [4], above 128 µg/mL; in the data set on Pseudomonas aeruginosa [5] it was above 128 µg/mL; in the data set on Pseudomonas aeruginosa [6], above 128 µg/mL. In addition, the hemolysis at 1 h in data set [9] was below 10%.

With `O=C(CCCN1CCN(c2cc3c(cc2F)c(=O)c(C(=O)O)cn3C2CC2)CC1)OCC(CCCNC(=O)c1cccc(O)c1O)(CCCNC(=O)c1cccc(O)c1O)CCCNC(=O)c1cccc(O)c1O`, the MIC in the data set on Pseudomonas aeruginosa [1] is 64 µg/mL (≈ 62.4 µM); against Pseudomonas aeruginosa [2], 64 µg/mL (≈ 62.4 µM); in the data set on Pseudomonas aeruginosa [3], 32 µg/mL; against Pseudomonas aeruginosa [4], above 128 µg/mL; against Pseudomonas aeruginosa [5] it was above 128 µg/mL; in the data set on Pseudomonas aeruginosa [6], above 128 µg/mL. Also, the hemolysis at 1 h in [9] was below 10%.
